These results are taken from ChEMBL document CHEMBL3045671, “Non-imidazole histamine H3 ligands: part V. synthesis and preliminary pharmacological investigation of 1-[2-thiazol-4-yl- and 1-[2-thiazol-5-yl-(2-aminoethyl)]-4-n-propylpiperazine derivatives” (Med Chem Res, 2013).

Histamine H3 receptor (Cavia porcellus, UniProt Q9JI35), sequence (Q9JI35 whole entry): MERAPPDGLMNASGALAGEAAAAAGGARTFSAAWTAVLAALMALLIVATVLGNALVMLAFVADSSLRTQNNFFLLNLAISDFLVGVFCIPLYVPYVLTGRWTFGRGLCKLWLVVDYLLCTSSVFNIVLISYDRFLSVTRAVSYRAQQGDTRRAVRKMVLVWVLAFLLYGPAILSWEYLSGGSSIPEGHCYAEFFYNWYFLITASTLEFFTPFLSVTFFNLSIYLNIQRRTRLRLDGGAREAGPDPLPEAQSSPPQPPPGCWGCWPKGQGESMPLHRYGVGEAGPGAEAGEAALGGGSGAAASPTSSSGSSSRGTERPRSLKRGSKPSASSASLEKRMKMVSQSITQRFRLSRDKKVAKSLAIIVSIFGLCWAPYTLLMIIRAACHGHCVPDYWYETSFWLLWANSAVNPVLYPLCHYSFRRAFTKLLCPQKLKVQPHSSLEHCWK

One assay addresses Histamine H3 receptor (Cavia porcellus, UniProt Q9JI35). Description: Antagonist activity at H3 receptor in Cavia porcellus (guinea pig) jejunum assessed as inhibition of electrically evoked muscle contraction. Conditions: read-out: pA2 (converted). A digest of the protocol:
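Segments under 1.0 g tension, isotonic recording; 1 h equilibration with washes every 10 min. Field-stimulated maximally (15–20 V) at 0.1 Hz, 0.5 ms rectangular pulses. After 30 min stimulation, cumulative (R)-α-methylhistamine curves (half-log steps) run with pyrilamine 1 × 10⁻⁵ mol/L in bath. The curve was repeated 20 min after the test compound was added, with pyrilamine given beforehand.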
On to `CCCN1CCN(c2ncc(CCN(C)C(=O)c3ccc([N+](=O)[O-])cc3)s2)CC1`, for which the Kb is 17.4 nM.

As for `CCCN1CCN(c2ncc(CCN(C)C(=O)c3ccc(Cl)cc3)s2)CC1`, the Kb was 18.6 nM.

Take `CCCN1CCN(c2ncc(CCN(C)C(=O)c3ccc(C)cc3)s2)CC1`: the Kb is 24.5 nM.

Turning to `CCCN1CCN(c2ncc(CCN(C)C(=O)c3ccccc3)s2)CC1`, the Kb was 35.5 nM.

With `CCCN1CCN(c2ncc(CCN(C)CCc3ccccc3)s2)CC1`, the Kb is 24.5 nM.

On to `CCCN1CCN(c2nc(CCN(C)C(=O)c3ccc([N+](=O)[O-])cc3)cs2)CC1`, for which the Kb is 933 nM.

With `CCCN1CCN(c2nc(CCN(C)C(=O)c3ccc(Cl)cc3)cs2)CC1`, the Kb was 589 nM.

With `CCCN1CCN(c2nc(CCN(C)C(=O)c3ccc(C)cc3)cs2)CC1`, the Kb is 1580 nM.

Take `CCCN1CCN(c2nc(CCN(C)C(=O)c3ccccc3)cs2)CC1`: the Kb was 2240 nM.

Take `CCCN1CCN(c2nc(CCN(C)CCCCCc3ccccc3)cs2)CC1`: the Kb was 204 nM.

With `CCCN1CCN(c2nc(CCN(C)CCCCc3ccccc3)cs2)CC1`, the Kb was 191 nM.

Regarding `CCCN1CCN(c2nc(CCN(C)CCCc3ccccc3)cs2)CC1`, the Kb is 245 nM.

Take `CCCN1CCN(c2nc(CCN(C)Cc3ccccc3)cs2)CC1`: the Kb is 75.9 nM.

In the case of `CCCN1CCN(c2nc(CCN(C)CCc3ccccc3)cs2)CC1`, the Kb was 155 nM.

As to `CCCN(C)CCc1csc(N2CCN(CCC)CC2)n1`, the Kb is 120 nM.

Consider `CCCN1CCN(c2nc(CCN(C)C)cs2)CC1`, for which the Kb was 174 nM.

The target of a further assay is Histamine H3 receptor (Rattus norvegicus, UniProt Q9QYN8). Description: Binding affinity to Rattus norvegicus (rat) H3 receptor.
Histamine H3 receptor (Rattus norvegicus, UniProt Q9QYN8), sequence (Q9QYN8 whole entry): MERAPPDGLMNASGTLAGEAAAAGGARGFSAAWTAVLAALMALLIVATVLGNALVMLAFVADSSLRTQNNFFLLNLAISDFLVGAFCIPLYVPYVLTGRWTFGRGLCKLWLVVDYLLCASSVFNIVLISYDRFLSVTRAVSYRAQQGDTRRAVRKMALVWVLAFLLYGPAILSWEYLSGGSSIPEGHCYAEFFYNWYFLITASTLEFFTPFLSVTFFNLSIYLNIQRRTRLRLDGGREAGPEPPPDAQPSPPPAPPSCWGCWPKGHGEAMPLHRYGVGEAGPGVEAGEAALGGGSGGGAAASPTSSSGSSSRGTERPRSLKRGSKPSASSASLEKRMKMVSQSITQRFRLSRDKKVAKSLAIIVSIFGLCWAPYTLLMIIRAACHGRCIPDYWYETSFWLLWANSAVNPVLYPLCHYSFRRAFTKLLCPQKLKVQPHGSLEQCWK
Conditions: not given
For orientation: Ki means the equilibrium dissociation constant of an inhibitor or competing ligand from its target. A lower Ki goes with a stronger hold on the target. Regarding `O=C(c1ccc(OCCCN2CCCCC2)cc1)C1CC1`, the Ki amounted to 4 nM.
